This passage reports inhibition results from ChEMBL document CHEMBL1138115, “The synthesis and aqueous superoxide anion scavenging of water-dispersible lutein esters” (2006).

Common to all, as to format: functional
What all share (details): Homo sapiens

For experiment [1], the system named is PMNL. The experiment in a line: Inhibition of Superoxide radical scavenging activity in water at 0.1 mM in PMA-stimulated PMN. In a few lines: (§1)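 Human PMNs were isolated by Percoll gradient (density 1.080 g/mL) from fresh venous blood of a single volunteer and suspended in PAG-CM buffer (PIPES pH 7.4, HSA, glucose, 1 mM CaCl2/MgCl2). 1 × 10⁶ cells were preincubated 5 min with compound in water or 40% EtOH, then stimulated with PMA (1 ng/mL). Superoxide was spin-trapped with DEPMPO (10 mM) and read by X-band EPR. Results are mean % signal inhibition, N=3 per formulation except one N=1.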

In experiment [2] the test system is PMNL. The experiment in a line: Inhibition of Superoxide radical scavenging activity in water at 3.0 mM in PMA-stimulated PMN. The essentials:
as §1

For experiment [3], the system named is PMNL. The experiment in a line: Inhibition of Superoxide radical scavenging activity in 40% EtOH at 0.1 mM in PMA-stimulated PMN. The essentials:
as §1

The subject of experiment [4] is PMNL. The experiment in a line: Inhibition of Superoxide radical scavenging activity in water at 5.0 mM in PMA-stimulated PMN. The essentials:
as §1

In experiment [5] the test system is PMNL. The experiment in a line: Inhibition of Superoxide radical scavenging activity in water at 1.0 mM in PMA-stimulated PMN. The essentials:
as §1

Counter-ions that a name gives are not always drawn.

As for `CC1=CC(OP(=O)(O)O)CC(C)(C)C1/C=C/C(C)=C/C=C/C(C)=C/C=C/C=C(C)/C=C/C=C(C)/C=C/C1=C(C)CC(OP(=O)(O)O)CC1(C)C` (stereo not given) [LUTEIN DIPHOSPHATE SODIUM SALT], the inhibition at 100 µM in the experiment with PMNL [1] amounted to 0%; in the experiment on PMNL [3], 18%. Testing at 3000 µM in the experiment on PMNL [2] gave an inhibition of 72.3%. Moreover, in the experiment on PMNL [4], the inhibition at 5000 µM worked out at 91%. The molecule further registered an inhibition at 1000 µM in the experiment with PMNL [5] of 9.3%.

Regarding `CC1=CC(OC(=O)CCC(=O)O)CC(C)(C)C1/C=C/C(C)=C/C=C/C(C)=C/C=C/C=C(C)/C=C/C=C(C)/C=C/C1=C(C)CC(OC(=O)CCC(=O)O)CC1(C)C` (stereo not given) [LUTEIN DISUCCINATE SODIUM SALT], the inhibition at 100 µM amounted to 0% with PMNL [1] and 5% in the experiment with PMNL [3]. The inhibition at 3000 µM with PMNL [2] turned out to be 61.7%. The molecule also registered an inhibition at 5000 µM in the experiment on PMNL [4] of 74.7%. Also, at 1000 µM the inhibition in the experiment with PMNL [5] was 13%.
